Measurements from ChEMBL document CHEMBL4819122, “Novel 4-(piperazin-1-yl)quinolin-2(1H)-one bearing thiazoles with antiproliferative activity through VEGFR-2-TK inhibition” (Bioorg Med Chem, 2021).
Active and inactive are the calls of the source. The calls are words filed in the database; no cut-off is given here.

Assays:
OVCAR-8 = assay: Cytotoxicity against human OVCAR-8 assessed as growth inhibition at 10 uM by NCI protocol relative to control; type: functional; settings: read-out: GI
Summary of the method: (§1)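 Run by NCI as a single-dose screen at 10 μM across the sixty-cell-line panel, which covers nine human tumour tissue types. The read-out is percent growth inhibition of treated cells relative to untreated cells.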

CAKI-1 = assay: Cytotoxicity against human Caki1 assessed as growth inhibition at 10 uM by NCI protocol relative to control; type: functional; settings: read-out: GI; summary of the method: as §1
UACC-62 = assay: Cytotoxicity against human UACC-62 assessed as growth inhibition at 10 uM by NCI protocol relative to control; type: functional; settings: read-out: GI
Summary of the method: (§2)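 Run by the NCI under its standard protocol: one dose of 10 μM against a sixty-line panel from nine human tumour tissues. Result given as percent growth inhibition of treated cells relative to untreated cells.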

U-251 = assay: Cytotoxicity against human U251 assessed as growth inhibition at 10 uM by NCI protocol relative to control; type: functional; settings: read-out: GI; summary of the method: as §2
OVCAR-4 = assay: Cytotoxicity against human OVCAR-4 assessed as growth inhibition at 10 uM by NCI protocol relative to control; type: functional; settings: read-out: GI; summary of the method: as §1
M14 = assay: Cytotoxicity against human M14 assessed as growth inhibition at 10 uM by NCI protocol relative to control; type: functional; settings: read-out: GI; summary of the method: as §1
HCC 2998 = assay: Cytotoxicity against human HCC-2998 assessed as growth inhibition at 10 uM by NCI protocol relative to control; type: functional; settings: read-out: GI; summary of the method: as §1
SK-MEL-28 = assay: Cytotoxicity against human SK-MEL-28 assessed as growth inhibition at 10 uM by NCI protocol relative to control; type: functional; settings: read-out: GI; summary of the method: as §1
786-0 = assay: Cytotoxicity against human 786-0 assessed as growth inhibition at 10 uM by NCI protocol relative to control; type: functional; settings: read-out: GI; summary of the method: as §1
NCI/ADR-RES = assay: Cytotoxicity against human NCl/ADR-RES assessed as growth inhibition at 10 uM by NCI protocol relative to control; type: functional; settings: read-out: GI; summary of the method: as §1
MDA-MB-435 = assay: Cytotoxicity against human MDA-MB-435 assessed as growth inhibition at 10 uM by NCI protocol relative to control; type: functional, cell-based; summary of the method: as §1
SF-295 = assay: Cytotoxicity against human SF-295 assessed as growth inhibition at 10 uM by NCI protocol relative to control; type: functional; settings: read-out: GI; summary of the method: as §1
OVCAR-3 = assay: Cytotoxicity against human OVCAR-3 assessed as growth inhibition at 10 uM by NCI protocol relative to control; type: functional; settings: read-out: GI; summary of the method: as §1
HL-60 = assay: Cytotoxicity against human HL60 assessed as growth inhibition at 10 uM by NCI protocol relative to control; type: functional; settings: read-out: GI; summary of the method: as §1
NCI-H460 = assay: Cytotoxicity against human NCI-H460 assessed as growth inhibition at 10 uM by NCI protocol relative to control; type: functional; settings: read-out: GI; summary of the method: as §1
HCT-116 = assay: Cytotoxicity against human HCT-116 assessed as growth inhibition at 10 uM by NCI protocol relative to control; type: functional; settings: read-out: GI; summary of the method: as §1
BT-549 = assay: Cytotoxicity against human BT-549 assessed as growth inhibition at 10 uM by NCI protocol relative to control; type: functional; settings: read-out: GI; summary of the method: as §1
SW-620 = assay: Cytotoxicity against human SW-620 assessed as growth inhibition at 10 uM by NCI protocol relative to control; type: functional; settings: read-out: GI; summary of the method: as §2
ACHN = assay: Cytotoxicity against human ACHN assessed as growth inhibition at 10 uM by NCI protocol relative to control; type: functional; settings: read-out: GI; summary of the method: as §1
NCI-H522 = assay: Cytotoxicity against human NCI-H522 assessed as growth inhibition at 10 uM by NCI protocol relative to control; type: functional; settings: read-out: GI; summary of the method: as §1
NCI-H226 = assay: Cytotoxicity against human NCI-H226 assessed as growth inhibition at 10 uM by NCI protocol relative to control; type: functional; settings: read-out: GI; summary of the method: as §1
PC-3 = assay: Cytotoxicity against human PC3 assessed as growth inhibition at 10 uM by NCI protocol relative to control; type: functional; settings: read-out: GI; summary of the method: as §1
SR = assay: Cytotoxicity against human SR assessed as growth inhibition at 10 uM by NCI protocol relative to control; type: functional; settings: read-out: GI; summary of the method: as §2
SF-539 = assay: Cytotoxicity against human […] assessed as growth inhibition at 10 uM by NCI protocol relative to control; type: functional; settings: read-out: GI; summary of the method: as §1
SNB-75 = assay: Cytotoxicity against human SNB-75 assessed as growth inhibition at 10 uM by NCI protocol relative to control; type: functional; settings: read-out: GI; summary of the method: as §2
Hs-578T = assay: Cytotoxicity against human HS 578T assessed as growth inhibition at 10 uM by NCI protocol relative to control; type: functional; settings: read-out: GI; summary of the method: as §1
NCI-H322M = assay: Cytotoxicity against human NCI-H322M assessed as growth inhibition at 10 uM by NCI protocol relative to control; type: functional; settings: read-out: GI; summary of the method: as §1
CCRF-CEM = assay: Cytotoxicity against human CCRF-CEM assessed as growth inhibition at 10 uM by NCI protocol relative to control; type: functional; settings: read-out: GI; summary of the method: as §1
HT-29 = assay: Cytotoxicity against human HT29 assessed as growth inhibition at 10 uM by NCI protocol relative to control; type: functional; settings: read-out: GI; summary of the method: as §1
A549 = assay: Cytotoxicity against human A549 assessed as growth inhibition at 10 uM by NCI protocol relative to control; type: functional; settings: read-out: GI; summary of the method: as §1
MOLT-4 = assay: Cytotoxicity against human MOLT-4 assessed as growth inhibition at 10 uM by NCI protocol relative to control; type: functional; settings: read-out: GI; summary of the method: as §1
EKVX = assay: Cytotoxicity against human EKVX assessed as growth inhibition at 10 uM by NCI protocol relative to control; type: functional; settings: read-out: GI; summary of the method: as §1
K562 = assay: Cytotoxicity against human K-562 assessed as growth inhibition at 10 uM by NCI protocol relative to control; type: functional; settings: read-out: GI; summary of the method: as §1
UACC-257 = assay: Cytotoxicity against human UACC-257 assessed as growth inhibition at 10 uM by NCI protocol relative to control; type: functional; settings: read-out: GI; summary of the method: as §2
IGROV-1 = assay: Cytotoxicity against human IGROVI assessed as growth inhibition at 10 uM by NCI protocol relative to control; type: functional; settings: read-out: GI; summary of the method: as §1
KM12 = assay: Cytotoxicity against human KM12 assessed as growth inhibition at 10 uM by NCI protocol relative to control; type: functional; settings: read-out: GI; summary of the method: as §1
NCI-H23 = assay: Cytotoxicity against human NCI-H23 assessed as growth inhibition at 10 uM by NCI protocol relative to control; type: functional; settings: read-out: GI; summary of the method: as §1
HCT-15 = assay: Cytotoxicity against human HCT-15 assessed as growth inhibition at 10 uM by NCI protocol relative to control; type: functional; settings: read-out: GI; summary of the method: as §1
DU-145 = assay: Cytotoxicity against human DU-145 assessed as growth inhibition at 10 uM by NCI protocol relative to control; type: functional; settings: read-out: GI; summary of the method: as §1
Malme-3M = assay: Cytotoxicity against human MALME-3M assessed as growth inhibition at 10 uM by NCI protocol relative to control; type: functional; settings: read-out: GI; summary of the method: as §1
MCF7 = assay: Cytotoxicity against human MCF7 assessed as growth inhibition at 10 uM by NCI protocol relative to control; type: functional; settings: read-out: GI; summary of the method: as §1
RPMI-8226 = assay: Cytotoxicity against human RPMI-8226 assessed as growth inhibition at 10 uM by NCI protocol relative to control; type: functional; settings: read-out: GI; summary of the method: as §1
UO-31 = assay: Cytotoxicity against human UO31 assessed as growth inhibition at 10 uM by NCI protocol relative to control; type: functional; settings: read-out: GI; summary of the method: as §2
SK-MEL-5 = assay: Cytotoxicity against human SK-MEL-5 assessed as growth inhibition at 10 uM by NCI protocol relative to control; type: functional; settings: read-out: GI; summary of the method: as §1

O=C(CN1CCN(c2cc(=O)[nH]c3ccc(F)cc23)CC1)Nc1nc(-c2ccc(Cl)cc2)cs1
inhibition of growth at 10 µM (OVCAR-8): 24%
inhibition of growth at 10 µM (CAKI-1): 55.5%
inhibition of growth at 10 µM (UACC-62): 32%
inhibition of growth at 10 µM (U-251): 37.3%
inhibition of growth at 10 µM (OVCAR-4): 39.1%
inhibition of growth at 10 µM (M14): 30.6%
inhibition of growth at 10 µM (HCC 2998): 30.9%
inhibition of growth at 10 µM (SK-MEL-28): 17.3%
inhibition of growth at 10 µM (786-0): 32.8%
inhibition of growth at 10 µM (NCI/ADR-RES): 41.9%
growth inhibition (GI) (MDA-MB-435): inactive
inhibition of growth at 10 µM (SF-295): 20.4%
inhibition of growth at 10 µM (OVCAR-3): 16.9%
inhibition of growth at 10 µM (HL-60): 38.3%
inhibition of growth at 10 µM (NCI-H460): 18.1%
inhibition of growth at 10 µM (HCT-116): 48%
inhibition of growth at 10 µM (BT-549): 27.5%
inhibition of growth at 10 µM (SW-620): 41.2%
inhibition of growth at 10 µM (ACHN): 38.5%
inhibition of growth at 10 µM (NCI-H522): 25.9%
inhibition of growth at 10 µM (NCI-H226): 12.6%
inhibition of growth at 10 µM (PC-3): 45.1%
inhibition of growth at 10 µM (SR): 29.1%
inhibition of growth at 10 µM (SF-539): 30.5%
inhibition of growth at 10 µM (SNB-75): 46.2%
inhibition of growth at 10 µM (Hs-578T): 33.5%
inhibition of growth at 10 µM (NCI-H322M): 21.3%
inhibition of growth at 10 µM (CCRF-CEM): 33.3%
inhibition of growth at 10 µM (HT-29): 25.6%
inhibition of growth at 10 µM (A549): 44.4%
inhibition of growth at 10 µM (MOLT-4): 52.8%
inhibition of growth at 10 µM (EKVX): 43.3%
inhibition of growth at 10 µM (K562): 44.8%
inhibition of growth at 10 µM (UACC-257): 31.3%
inhibition of growth at 10 µM (IGROV-1): 50.8%
inhibition of growth at 10 µM (KM12): 30.1%
inhibition of growth at 10 µM (NCI-H23): 28.8%
inhibition of growth at 10 µM (HCT-15): 34.9%
inhibition of growth at 10 µM (DU-145): 41.1%
inhibition of growth at 10 µM (Malme-3M): 43.3%
inhibition of growth at 10 µM (MCF7): 39.7%
inhibition of growth at 10 µM (RPMI-8226): 38.3%
inhibition of growth at 10 µM (UO-31): 38%
inhibition of growth at 10 µM (SK-MEL-5): 34.6%
